“And” between values parts separate entries of the source, which are not always exact repeats. Equal values may be shown once.
Key:
[1] = The therapeutic safety margin (TSM) is the ratio of the minimum lethal dose (mg/kg)to the MED; type: ADME, organism-based; conditions: in vivo
How it was run: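 Young male Wistar rats, eight per group, on cholesterol/cholic acid-supplemented or normal diet; graded oral gavage doses daily for 14 days; vehicle controls (0.5% tragacanth mucilage). Mortalities recorded to give the minimum lethal daily dose. After overnight fasting, serum cholesterol assayed by autoanalyzer. MED is the dose giving a significant (t test) 30% cholesterol fall, from the log dose/response curve. TSM = minimum lethal dose/MED.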

Rattus norvegicus [2] = test: Hypolipidemic activity was measured as reduction in rat serum cholesterol after oral administration in male Wistar rats at 100 mg / (kg day); type: functional
How it was run: (§1)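 Cholesterol-fed rats given the test compound orally by gavage on the last 3 days, with controls receiving vehicle (0.5% tragacanth mucilage). After overnight starvation, rats were killed under CO2 3 h after the last dose and bled by cardiac puncture. Serum cholesterol and triglyceride were measured by autoanalyzer and expressed as percentage reduction from control levels, with Student's t test.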

Rattus norvegicus [3] = test: Minimum effective dose (MED) is the dose (mg/kg)that cause significant reduction in serum cholesterol of 30% compared to concurrent controls.; type: functional; design: unit: mg/kg
How it was run: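 MED was calculated from the log dose/response curve as the dose giving a statistically significant 30% fall in serum cholesterol versus concurrent controls. Measured in the 3-day oral cholesterol-fed rat screen, or in a 2-week test: groups of eight young male Wistar rats on cholesterol/cholic acid-supplemented or normal diet, dosed orally by gavage daily for 14 days, vehicle 0.5% tragacanth mucilage.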

Rattus norvegicus [4] = test: Hypolipidemic activity was measured as reduction in rat serum cholesterol after oral administration in male Wistar rats at 100 mg/(kg day); type: functional; how it was run: as §1
Rattus norvegicus [5] = test: Hypolipidemic activity was measured as reduction in rat serum triglyceride after oral administration in male Wistar rats at 200 mg / (kg day); type: functional; how it was run: as §1
Rattus norvegicus [6] = test: Hypolipidemic activity was measured as reduction in rat serum triglyceride after oral administration in male Wistar rats at 10 mg / (kg day); type: functional; how it was run: as §1
Rattus norvegicus [7] = test: Hypolipidemic activity was measured as reduction in rat serum triglyceride after oral administration in male Wistar rats at 3 mg / (kg day); type: functional; how it was run: as §1
Rattus norvegicus [8] = test: Hypolipidemic activity was measured as reduction in rat serum cholesterol after oral administration in male Wistar rats at 30 mg / (kg day); type: functional; how it was run: as §1
Rattus norvegicus [9] = test: Hypolipidemic activity was measured as reduction in rat serum triglyceride after oral administration in male Wistar rats at 30 mg / (kg day); type: functional; how it was run: as §1
Rattus norvegicus [10] = test: Hypolipidemic activity was measured as reduction in rat serum cholesterol after oral administration in male Wistar rats at 10 mg / (kg day); type: functional; how it was run: as §1
Rattus norvegicus [11] = test: Hypolipidemic activity was measured as reduction in rat serum cholesterol after oral administration in male Wistar rats at 3 mg / (kg day); type: functional; how it was run: as §1
Rattus norvegicus [12] = test: Hypolipidemic activity was measured as reduction in rat serum cholesterol after oral administration in male Wistar rats at 200 mg / (kg day); type: functional; how it was run: as §1
Rattus norvegicus [13] = test: Hypolipidemic activity was measured as reduction in rat serum triglyceride after oral administration in male Wistar rats at 1 mg / (kg day); type: functional; how it was run: as §1
Rattus norvegicus [14] = test: Hypolipidemic activity was measured as reduction in rat serum triglyceride after oral administration in male Wistar rats at 100 mg / (kg day); type: functional; how it was run: as §1
Rattus norvegicus [15] = test: Hypolipidemic activity was measured as reduction in rat serum cholesterol after oral administration in male Wistar rats at 1 mg / (kg day); type: functional; how it was run: as §1
Rattus norvegicus [16] = test: Hypolipidemic activity was measured as reduction in rat serum cholesterol after oral administration in male Wistar rats at 50 mg / (kg day); type: functional; how it was run: as §1
Rattus norvegicus [17] = test: Hypolipidemic activity was measured as reduction in rat serum triglyceride after oral administration in male Wistar rats at 50 mg / (kg day); type: functional; how it was run: as §1

SMILES	therapeutic safety margin (minimum lethal dose / MED) [1]	Reduction (Rattus norvegicus [2])	MED (Rattus norvegicus [3])	Reduction (Rattus norvegicus [4])	Reduction (Rattus norvegicus [5])	Reduction (Rattus norvegicus [6])	Reduction (Rattus norvegicus [7])	Reduction (Rattus norvegicus [8])	Reduction (Rattus norvegicus [9])	Reduction (Rattus norvegicus [10])	Reduction (Rattus norvegicus [11])	Reduction (Rattus norvegicus [12])	Reduction (Rattus norvegicus [13])	Reduction (Rattus norvegicus [14])	Reduction (Rattus norvegicus [15])	Reduction (Rattus norvegicus [16])	Reduction (Rattus norvegicus [17])
CCc1ccc(C(c2ccns2)N2CCN(C)CC2)cc1 (configuration not stated)	< 20	32%	10	74% and 58%													
CCCc1ccc(C(c2ccns2)N2CCN(C)CC2)cc1 (configuration not stated)	20		3		86%	7%	18%	65%	34%	48%	31%	82%					
Cc1noc(C)c1C(=C1CCNCC1)c1ccc(C(C)C)cc1				89%		46%	6%	83%	83%	65%	44%		41%	89%	6%		
Cc1cnsc1C(c1ccc(C(C)C)cc1)N1CCN(CC(C)O)CC1 (configuration not stated)	12		5	64%		22%	22%	50%	65%	45%	8%			81%			
Cc1ccc(C(c2cc(C)ns2)N2CCN(C)CC2)c(C)c1 (configuration not stated)					52%			1%	31%			56%					
CC(C)c1ccccc1C(c1ccns1)N1CCN(C)CC1 (configuration not stated)			10	77%		31%	14%	43%	36%	32%	15%			71%			
CC(C)c1ccc(C(c2ccns2)N2CCNCC2)cc1 (configuration not stated)	4		1	84%		65%	18%	74%	87%	62%	57%		24%	90%	37%		
Cc1ccc(C(c2ccns2)N2CCN(C)CC2)cc1 (configuration not stated)					36%			4%	9%			30%					
CN1CCN(C(c2ccccc2)c2ccns2)CC1 (configuration not stated)					46%							68%				34%	13%
CCCCc1ccc(C(c2cc(C)ns2)N2CCN(C)CC2)cc1 (configuration not stated)					66%							75%				45%	25%
Cc1cc(C(=C2CCN(C)CC2)c2ccc(C(C)C)cc2)sn1	5		6	83%		34%	37%	87%	76%	62%	26%		3%	96%	19%		
COc1ccccc1C(c1cc(C)ns1)N1CCN(C)CC1 (configuration not stated)					78%							75%				26%	17%
Cc1noc(C)c1C(=C1CCN(C)CC1)c1ccc(C(C)C)cc1	50		1	82%		78%	43%	89%	93%	83%	58%		13%	90%	31%		
Cc1cc(C(c2ccc(C(C)C)cc2)N2CCN(C)CC2)sn1 (configuration not stated)	15		9	63%						28%	16%			85%		45%	72%
Cc1cc(C(c2ccc(C(C)C)cc2)N2CCN(S(C)(=O)=O)CC2)sn1 (configuration not stated)		19%												3%			
Cc1cc(C(c2ccc(C(C)C)cc2)N2CCNCC2)sn1 (stereo in doubt; 33)	< 10		8			38%	26%	67%	66%	43%	2%						

Reference: ChEMBL document CHEMBL1122607, “Heterocyclic analogues of chlorcyclizine with potent hypolipidemic activity” (J Med Chem, 1984)
